ChEMBL document CHEMBL3244302, “Potential long-acting anticonvulsants. 1; Synthesis and activity of succinimides containing an alkylating group at the 2 position” (J Med Chem, 1977)
The source made the active and inactive calls.

What was measured:
Mus musculus [1] = experiment: Anticonvulsant activity in mouse assessed as protection against maximal electroshock-induced hindlimb tonic extensor component of seizure at 300 mg/kg, ip after 30 mins by MES test; type: functional, organism-based; set-up: dose 300 mg/kg
Outline: (§1)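 Mice were dosed ip at 30, 100 or 300 mg/kg in 0.9% NaCl or 30% PEG 400 (0.01 ml/g), with four animals per dose. One mouse per dose got MES at 30 min and another at 4 h. Stimulus: 60-Hz AC, 50 mA, 0.2 s, corneal electrodes. Protection was abolition of hindlimb tonic extension; the lowest active dose was scored.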

Mus musculus [2] = experiment: Anticonvulsant activity in mouse assessed as protection against maximal electroshock-induced hindlimb tonic extensor component of seizure at 300 mg/kg, ip after 4 hrs by MES test; type: functional, organism-based; set-up: dose 300 mg/kg; outline: as §1
Mus musculus [3] = experiment: Anticonvulsant activity in mouse assessed as protection against metrazole-induced seizures at 300 mg/kg, ip after 30 mins by subcutaneous pentylenetetrazole seizure threshold test; type: functional, organism-based; set-up: dose 300 mg/kg
Outline: (§2)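 Screen in mice given 30, 100 or 300 mg/kg ip in 0.9% NaCl or 30% PEG 400 (0.01 ml/g), four animals per dose. Subcutaneous metrazole challenge was given to one mouse per dose at 30 min and to another at 4 h. Activity was scored as the lowest active dose.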

Mus musculus [4] = experiment: Anticonvulsant activity in mouse assessed as protection against metrazole-induced seizures at 300 mg/kg, ip after 4 hrs by subcutaneous pentylenetetrazole seizure threshold test; type: functional, organism-based; set-up: dose 300 mg/kg; outline: as §2
Mus musculus [5] = experiment: Anticonvulsant activity in mouse assessed as protection against metrazole-induced seizures at 30 mg/kg, ip after 30 mins by subcutaneous pentylenetetrazole seizure threshold test; type: functional, organism-based; set-up: dose 30 mg/kg; outline: as §2
Mus musculus [6] = experiment: Neurotoxicity in ip dosed mouse assessed as CNS depression; type: toxicity, organism-based, Central nervous system; settings: in vivo
Mus musculus [7] = experiment: Anticonvulsant activity in ip dosed mouse assessed as protection against maximal electroshock-induced hindlimb tonic extensor component of seizure by MES test; type: functional
Outline: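 Mice dosed ip at 30, 100 and 300 mg/kg, compound in 0.9% NaCl or 30% PEG 400 (0.01 ml/g); four animals per dose, one tested at 30 min and one at 4 h. Seizure induced by 60-Hz corneal current, 50 mA, 0.2 s; protection = abolition of hindlimb tonic extension. ED50 with confidence limits by Litchfield–Wilcoxon.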

Mus musculus [8] = experiment: Anticonvulsant activity in ip dosed mouse assessed as protection against metrazole-induced seizures by subcutaneous pentylenetetrazole seizure threshold test; type: functional
Outline: (§3)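 Against subcutaneous metrazole in ip-dosed mice (0.9% NaCl or 30% PEG 400 vehicle), ED50 was taken at 30 min or at the time of peak effect (0.5 h or 2 h, as the line states). ED50 and confidence limits were derived by Litchfield–Wilcoxon.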

Mus musculus [9] = experiment: Anticonvulsant activity in mouse assessed as protection against maximal electroshock-induced hindlimb tonic extensor component of seizure at 100 mg/kg, ip after 30 mins by MES test; type: functional, organism-based; set-up: dose 100 mg/kg; outline: as §1
Mus musculus [10] = experiment: Anticonvulsant activity in mouse assessed as protection against metrazole-induced seizures at 30 mg/kg, ip after 4 hrs by subcutaneous pentylenetetrazole seizure threshold test; type: functional, organism-based; set-up: dose 30 mg/kg; outline: as §2
[11] = Neurotoxicity in ip dosed mouse by rotarod test; type: toxicity, organism-based; settings: in vivo
Mus musculus [12] = experiment: Anticonvulsant activity in mouse assessed as protection against maximal electroshock-induced hindlimb tonic extensor component of seizure at 30 mg/kg, ip after 4 hrs by MES test; type: functional, organism-based; set-up: dose 30 mg/kg; outline: as §1
Mus musculus [13] = experiment: Anticonvulsant activity against metrazole-induced seizures in ip dosed mouse assessed as duration of action by subcutaneous pentylenetetrazole seizure threshold test; type: functional; outline: as §2
Mus musculus [14] = experiment: Anticonvulsant activity in mouse assessed as protection against maximal electroshock-induced hindlimb tonic extensor component of seizure at 100 mg/kg, ip after 4 hrs by MES test; type: functional, organism-based; set-up: dose 100 mg/kg; outline: as §1
Mus musculus [15] = experiment: Anticonvulsant activity in mouse assessed as protection against metrazole-induced seizures at 100 mg/kg, ip after 4 hrs by subcutaneous pentylenetetrazole seizure threshold test; type: functional, organism-based; set-up: dose 100 mg/kg; outline: as §2
Mus musculus [16] = experiment: Anticonvulsant activity in ip dosed mouse assessed as protection against metrazole-induced seizures after 0.5 hrs by subcutaneous pentylenetetrazole seizure threshold test; type: functional; outline: as §3
Mus musculus [17] = experiment: Anticonvulsant activity in ip dosed mouse assessed as protection against maximal electroshock-induced hindlimb tonic extensor component of seizure after 2 hrs by MES test; type: functional
Outline: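 MES ED50 in ip-dosed mice (0.9% NaCl or 30% PEG 400 vehicle) was read at the time of peak effect (2 h). Stimulus: 60-Hz AC, 50 mA, 0.2 s via corneal electrodes, with abolition of hindlimb tonic extension as the end point. ED50 and confidence limits were derived by Litchfield–Wilcoxon.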

Mus musculus [18] = experiment: Anticonvulsant activity in ip dosed mouse assessed as protection against metrazole-induced seizures after 2 hrs by subcutaneous pentylenetetrazole seizure threshold test; type: functional; outline: as §3
Mus musculus [19] = experiment: Anticonvulsant activity against maximal electroshock-induced hindlimb tonic extensor component of seizure in ip dosed mouse assessed as duration of action by MES test; type: functional; outline: as §1

Structure (SMILES)	Activity (Mus musculus [1])	Activity (Mus musculus [2])	Activity (Mus musculus [3])	Activity (Mus musculus [4])	Activity (Mus musculus [5])	further results
CN1C(=O)CC(CCNC(=O)/C=C\C(=O)O)(c2ccccc2)C1=O (stereo not given)	inactive	inactive	inactive	inactive		
CN1C(=O)CC(CCCNC(=O)CCl)(c2ccccc2)C1=O (stereo not given)	inactive	inactive	inactive	inactive		
CN1C(=O)CC(c2ccc(N3C(=O)C=CC3=O)cc2)C1=O (stereo not given)	inactive	inactive		inactive	Active	Activity (Mus musculus [6]): Toxic
CCC1(C)CC(=O)NC1=O (stereo not given) [ETHOSUXIMIDE]	inactive	inactive	Active	inactive		ED50 (Mus musculus [7]): > 1000 mg/kg; ED50 (Mus musculus [8]): 130 mg/kg
CN1C(=O)CC(C(=O)c2ccc(NC(=O)CBr)cc2)(c2ccccc2)C1=O (stereo not given)	inactive	inactive	inactive	inactive		
CN1C(=O)CC(c2ccccc2)C1=O (stereo not given) [PHENSUXIMIDE]		Active			Active	Activity (Mus musculus [9]): Active; Activity (Mus musculus [10]): Active; ED50 (Mus musculus [8]): 50 mg/kg; TD50 [11]: 232 mg/kg
CN1C(=O)CC(CCN2C(=O)C=CC2=O)(c2ccccc2)C1=O (stereo not given)	inactive				Active	Activity (Mus musculus [12]): Active; Activity (Mus musculus [10]): Active; Activity (Mus musculus [6]): Toxic; Time (Mus musculus [13]): 3.5 h
CN1C(=O)CC(c2ccc(NC(=O)CI)cc2)C1=O (stereo not given)	inactive			inactive	Active	Activity (Mus musculus [14]): Active; Activity (Mus musculus [6]): Toxic
CN1C(=O)CC(c2ccc(NC(=O)/C=C\C(=O)O)cc2)C1=O (stereo not given)	inactive	inactive	inactive	inactive		
CN1C(=O)CC(C(=O)c2ccc(N3C(=O)C=CC3=O)cc2)(c2ccccc2)C1=O (stereo not given)	inactive	inactive	inactive	inactive		
CN1C(=O)CC(C)(c2ccccc2)C1=O (stereo not given) [METHSUXIMIDE]	Active	Active		inactive	Active	ED50 (Mus musculus [7]): 76 mg/kg; ED50 (Mus musculus [8]): 35 mg/kg; TD50 [11]: 188 mg/kg
CN1C(=O)CC(CCNC(=O)CCl)(c2ccccc2)C1=O (stereo not given)	inactive	inactive	inactive	inactive		
CN1C(=O)CC(CCCN2C(=O)C=CC2=O)(c2ccccc2)C1=O (stereo not given)	inactive	inactive	inactive			Activity (Mus musculus [15]): Active; Activity (Mus musculus [6]): Toxic
CN1C(=O)CC(c2ccc(NC(=O)CBr)cc2)C1=O (stereo not given)	inactive	inactive			Active	Activity (Mus musculus [10]): Active; ED50 (Mus musculus [16]): 35 mg/kg; TD50 [11]: 54 mg/kg; Activity (Mus musculus [6]): Toxic; Time (Mus musculus [13]): 3.5 h
CN1C(=O)CC(C(=O)c2ccc(NC(=O)/C=C\C(=O)O)cc2)(c2ccccc2)C1=O (stereo not given)	inactive	inactive	inactive	inactive		
CN1C(=O)CC(C(=O)CBr)(c2ccccc2)C1=O (stereo not given)	inactive	inactive		inactive	Active	
CN1C(=O)CC(c2ccc(NC(=O)CCl)cc2)C1=O (stereo not given)	inactive	inactive	inactive	inactive		
CN1C(=O)CC(C(=O)CCl)(c2ccccc2)C1=O (stereo not given)	Active	Active		inactive	Active	ED50 (Mus musculus [17]): 225 mg/kg; ED50 (Mus musculus [18]): 100 mg/kg; Time (Mus musculus [19]): 3.5 h
CN1C(=O)CC(CCCNC(=O)/C=C\C(=O)O)(c2ccccc2)C1=O (stereo not given)	inactive	inactive	inactive	inactive		
